KCNK3 block: human KCNK3 channel inhibition, primary screen; B-score at 10 µM; CHO-KCNK3 thallium flux, FluxOR fluorescence; hits give low values; O14649; AID 602410; 0.84% of 340,000 active;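 active = B-score under library mean minus 4 SD, starting fluorescence ratio at most library mean plus 5 SD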;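 note: more negative B-score means stronger inhibition of thallium flux through KCNK3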
KCNQ1 act: potentiates or activates the human KCNQ1 potassium channel. CHO-K1 KCNQ1, thallium flux FluxOR fluorescence; hits give high values. B-score at 10 µM. 0.35% of 310,000 active. AID 2648;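 active = fluorescence ratio B-score, a plate-corrected score, at least three library SD, with initial intensity B-score within 5 SD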
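assay system = KCNQ1-transfected CHO-K1 cells | medium = assay buffer with matched DMSO | probe or stimulus = depolarizing K+/Tl+ stimulus, K2SO4 and Tl2SO4 each 12.5 mM in 5x stock | dosing = single dose | incubation = dye 90 min, compound 20 min, room temperature | detection = kinetic FluxOR fluorescence, 10 s baseline plus 110 s post-stimulus | evaluation = ratio B score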
Kir21 block: Kir2.1 (mouse) channel inhibition; B-score at 10 µM; HEK293-Kir2.1, FluxOR thallium flux fluorescence; hits give low values; 0.85% of 310,000 active; P35561; AID 1672;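 active = fluorescence ratio B-score at or below minus 3 SD of library scores, with starting-brightness B-score within 2 SD, cut at about -4.2 in these data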;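 note: channel flux triggered by added potassium and thallium sulfate stimulus; B-score of peak minus minimum fluorescence over baseline after thallium stimulus; more negative B-score means stronger Kir2.1 block with less thallium influx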
KCNK9 inh: human KCNK9 channel inhibition | 1.2% of 310,000 active | HEK293 KCNK9, FluxOR thallium flux fluorescence; hits give low values | B-score at 10 µM | AID 488922;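 active = ratio B-score over 3 SD below the library mean, with starting fluorescence within 5 SD of its mean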;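 note: negative B-score means less thallium flux so channel inhibition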
KCNQ1 inh: human KCNQ1 channel inhibition | P51787 | CHO-K1 KCNQ1, FluxOR thallium flux fluorescence; hits give high values | B-score at 10 µM | 1.3% of 310,000 active;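 active = compounds whose thallium flux B-score, printed positive for inhibition, exceeds three library SD while starting fluorescence stays within three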;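 note: channel opened by potassium depolarization with thallium stimulus after 20 min compound exposure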
hERG rescue: shields human hERG channel from block by proarrhythmic agents | CHO-hERG, FluxOR thallium flux, dofetilide IC70 present | 0.51% of 310,000 active | AID 1511 | activation (rescue from dofetilide block), less the hit threshold, % at 10 µM;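 active = activation above the mean of controls blocked by dofetilide plus 5 SD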;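 note: thallium influx through hERG after potassium depolarization seen as dye fluorescence rise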
KCNQ1 block val: reconfirmed blocker of the human KCNQ1 potassium channel; inhibition, % at 10 µM; AID 588353; 93% of 1,600 active; shares compounds with KCNQ1 inh; KCNQ1 cell line, FluxOR thallium flux fluorescence;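 active = primary screen active, with duplicate mean exceeding buffer control mean plus 3 SD of buffer wells, cut at about 28% in these data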;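 note: 0% = buffer control ratio and 100% = XE991 inhibitor control ratio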
CHO Tl flux: activity in parental CHO cells lacking KCNQ1 | shares compounds with KCNQ1 inh | parental CHO-K1, FluxOR thallium flux fluorescence ratio; hits give low values; zero means no signal rise above baseline | fluorescence ratio (Tl flux) at 10 µM | 21% of 1,600 active | AID 588366;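 active = mean of duplicate thallium-flux fluorescence ratios in parental host cells more than 5 SD below the buffer control mean, cut at about 0.38 in these data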;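 note: ratio is peak minus minimum fluorescence divided by baseline fluorescence; actives read low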
KCNQ2 inh: selectivity of KCNQ1 inhibitors: inhibition of rat KCNQ2 channel; shares compounds with KCNQ1 inh; KCNQ2 cells, FluxOR thallium flux fluorescence; inhibition, % at 10 µM; 71% of 1,600 active; AID 651746;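 active = mean percent inhibition of the KCNQ2 thallium signal more than 5 SD above the buffer-only control wells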;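 note: KCNQ2 expressed in CHO cells; 0% = buffer control wells and 100% = XE-991 inhibitor control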
KCNQ1-KCNE1 inh: selectivity of KCNQ1 inhibitors: inhibition of human KCNQ1/KCNE1 channel | shares compounds with KCNQ1 inh | KCNQ1/KCNE1 cells, FluxOR thallium flux fluorescence | inhibition, % at 10 µM | 77% of 1,600 active;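 active = mean percent inhibition of duplicate wells above the buffer-only control mean plus 3 SD of those controls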;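 note: 0% = buffer only wells and 100% = XE-991 inhibitor control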
KCNK9 inh conf: confirmation of human KCNK9 potassium channel inhibitors; shares compounds with KCNK9 inh; HEK293 KCNK9 cells, FluxOR thallium flux fluorescence; inhibition, % at 10 µM; 43% of 4,900 active;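 active = thallium signal inhibited by more than 5 SD of the compound-free buffer control wells, on both duplicate plates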;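 note: 0% = assay buffer control wells without compound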
Kir21 sel: mouse Kir2.1 off-target activity of KCNK9 modulators | shares compounds with KCNK9 inh | Kir2.1 cells, FluxOR thallium flux fluorescence | inhibition, % at 10 µM | 4% of 4,900 active | AID 492993;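 active = thallium signal drop more than 5 SD beyond the mean of the no-compound control wells, seen in both duplicate plates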;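 note: signal is fluorescence rise after thallium addition divided by baseline fluorescence; plate controls were assay buffer only for no effect and full block by chlorpromazine control for full effect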
KCNK9 uninduced: non-induced cell nonspecific activity of KCNK9 modulators | shares compounds with KCNK9 inh | non-induced KCNK9-HEK293, FluxOR thallium flux | inhibition, % at 10 µM | 40% of 4,900 active | AID 492997;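 active = thallium signal drop beyond 5 SD of the untreated control mean, on both duplicate plates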;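 note: plate controls were buffer only IC0 wells for no effect and SID17386958 at its maximal inhibitory level for full effect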
KCNK3 confirm: confirmation of human KCNK3 two-pore domain potassium channel inhibitors; ratio percent of control, % at 10 µM; AID 651638; CHO-KCNK3 thallium flux, FluxOR fluorescence; 0% buffer, 100% carvedilol maximal block; 99% of 2,400 active; shares compounds with KCNK3 block;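 active = ratio percent of control, averaged over triplicates, above buffer control mean plus 5 SD, cut at about 64% in these data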;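 note: ratio is the fluorescence rise from min to max over baseline after thallium stimulus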
KCNK3 uninduced: KCNK3 inhibitor counter-screen hit in non-induced cells; non-induced KCNK3 parental cells, FluxOR thallium flux; hits give low values; thallium flux ratio (lower = more inhibition) at 10 µM; 40% of 2,400 active; shares compounds with KCNK3 block;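 active = thallium flux ratio, averaged over three wells, more than 5 SD below the buffer control mean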;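 note: host cells are CHO cells without KCNK3 induction; ratio is peak minus trough fluorescence over baseline then normalized to buffer controls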
Numbers without * were called inactive; i = inactive; / = no result given; + = active, no number. In the library only some 3.7% were active in any assay of this set; here they are far more common.

SMILES	KCNK3 block	KCNQ1 act	Kir21 block	KCNK9 inh	KCNQ1 inh	hERG rescue	KCNK9 inh conf	Kir21 sel	KCNK9 uninduced	others
COc1cccc(-c2cc3nc4c(c(NCC(C)(C)CN(C)C)n3n2)CCCC4)c1	-10*	i	0.8	i	9*	-10	/	/	/	KCNQ1 block val=86*;CHO Tl flux=0.45;KCNQ2 inh=95%*;KCNQ1-KCNE1 inh=116%*;KCNK3 confirm=120*;KCNK3 uninduced=i
O=C(NCc1cccc(Cl)c1)c1cc(COc2ccc3ncccc3c2)on1	-13*	i	-0.11	i	13*	-12	/	/	/	KCNQ1 block val=93*;CHO Tl flux=0.33*;KCNQ2 inh=100%*;KCNQ1-KCNE1 inh=+;KCNK3 confirm=126*;KCNK3 uninduced=i
CCN1C[C@@H]2[C@@H]3C(=O)N(C)C(=O)[C@@H]3[C@](Cc3ccccc3)(C(=O)OC)N2C1=NCc1ccccc1	i	/	/	/	/	/	/	/	/
O=C(OCC(=O)N(CCc1ccccc1)Cc1ccccc1)c1ccccc1NCCO	-9.9*	i	0.09	-9.5*	i	-20	56%*	i	i	KCNK3 confirm=95*;KCNK3 uninduced=i
O=C(CSc1ncn[nH]1)NCCOc1ccccc1	i	i	0	i	i	1	/	/	/
Cc1ccc(C)c(N2CCN(C(=O)CCS(=O)(=O)c3ccc4c(c3)oc(=O)n4C)CC2)c1	i	i	0.85	i	i	-9	i	i	i
CCOC(=O)C1(Cc2cccc(F)c2)CCN(C(=O)c2cnccn2)CC1	i	i	0.01	i	i	-9	/	/	/
Cc1[nH]c2ccc(F)cc2c1CCN(Cc1cccnc1)C(=S)Nc1ccc(F)cc1	-9.5*	i	0.29	-9.6*	i	-4	i	i	26%*	KCNK3 confirm=103*;KCNK3 uninduced=i
CC(C)(C)OC(=O)N1CCCC(C(=O)Nc2cccc(C(=O)N3CCOCC3)c2)C1 (configuration not stated)	i	/	/	/	/	/	/	/	/
CCOC(=O)COc1c(OC)cc(Cl)cc1C1Nc2ccccc2C(=O)N1c1cccc(C)c1 (configuration not stated)	-9.7*	i	2.1	-9.1*	i	-12	48%*	i	38%*	KCNK3 confirm=111*;KCNK3 uninduced=i
Cc1c(C(=O)Nc2cccc(Cl)c2)c2ccccn2c1CCc1ccncc1	-10*	i	-1.9	i	9*	-11	/	/	/	KCNQ1 block val=159*;CHO Tl flux=0.36*;KCNQ2 inh=123%*;KCNQ1-KCNE1 inh=+;KCNK3 confirm=134*;KCNK3 uninduced=0.12*
CN(C(=O)c1cc2n(n1)C(C(F)(F)F)CC(c1ccco1)N2)c1ccc(OC(F)(F)F)cc1 (configuration not stated)	i	i	-0.68	i	i	-6	/	/	/
O=C(COC(=O)c1ccc[nH]c1=O)Nc1ccc(N2CCCCC2)cc1	i	/	/	/	/	/	/	/	/
CCc1cccc(NC(=S)N2CCC(c3ccccc3)C2)c1 (configuration not stated)	i	i	-0.11	i	i	-10	i	i	i
COC(=O)c1ccccc1NC(=O)C1CCCN(S(=O)(=O)c2ccc(F)cc2)C1 (configuration not stated)	i	i	1.4	i	i	-1	i	i	i
O=C(CN(C(=O)c1ccccc1Cl)C1CCCCC1)Nc1ccc(Cl)c([N+](=O)[O-])c1	i	i	-0.37	-11*	8*	-15	36%*	i	29%*	KCNK3 confirm=98*;KCNK3 uninduced=0.16*
Brc1ccc(-c2nnc3n2C2(CCCC2)Cc2ccccc2-3)o1	i	i	0.28	i	i	-14	/	/	/
NS(=O)(=O)c1ccc(CCNC(=O)C(c2ccccc2)c2ccccc2)cc1	i	i	0.43	i	i	-9	/	/	/
COc1cc2c(cc1OC)C(c1ccc(-c3ccccc3Cl)o1)=NCC2	-12*	i	0.01	i	12*	-31	/	/	/	KCNQ1 block val=136*;CHO Tl flux=0.37*;KCNQ2 inh=145%*;KCNQ1-KCNE1 inh=196%*;KCNK3 confirm=101*;KCNK3 uninduced=0.12*
CCOc1cc(CN2CCCC(C(=O)c3cccc(C(F)(F)F)c3)C2)ccc1O (configuration not stated)	i	i	-0.7	i	i	-20	i	i	i
COc1ccc(C(=O)CSc2ccc(-c3ccccc3)nn2)cc1	i	i	0.68	i	i	-8	i	i	i
Cc1cccc(NC(=O)CCS(=O)(=O)c2cccc3nsnc23)c1C	i	i	-0.22	i	i	-8	/	/	/
Cc1cccc2c1NC(=O)C21OCC(CO)([N+](=O)[O-])CO1 (configuration not stated)	i	i	0.76	i	i	-1	/	/	/
CCCCc1nc(N2CCN(C(=O)c3ccco3)CC2)c(C#N)c2c1CCCC2	-9.4*	i	-1.3	-6.8*	9*	-15	/	/	/	KCNQ1 block val=98*;CHO Tl flux=0.34*;KCNQ2 inh=108%*;KCNQ1-KCNE1 inh=46%*;KCNK3 confirm=120*;KCNK3 uninduced=i
CCc1cc(C(=O)OC)c(NC(=O)CN2CCN(C(=O)c3ccco3)CC2)s1	i	i	1.7	i	i	-2	/	/	/
COc1ccc(S(=O)(=O)N2CCCCCC2)cc1C(=O)N(C)Cc1ccc(OC)c(OC)c1OC	i	i	1	i	i	-11	/	/	/
CCOC(=O)N1CCC(Nc2c(NCCCN3CCN(C4CCCCC4)CC3)c(=O)c2=O)CC1	i	i	0.56	i	i	0	/	/	/
COc1ccc(/C=N\NC(=O)c2sccc2C)cc1Cn1nc(C)cc1C	-8.8*	i	-0.07	-8.2*	i	-15	i	i	i	KCNK3 confirm=88*;KCNK3 uninduced=i

From PubChem
